From ChEMBL document CHEMBL4270548, “Discovery of a potent glucokinase activator with a favorable liver and pancreas distribution pattern for the treatment of type 2 diabetes mellitus” (Eur J Med Chem, 2018)

Tests used:
[1] = Cytotoxicity against CHOK1 cells assessed as reduction in cell viability after 24 hrs by WST1 assay; assay type: cell-based, Cricetulus griseus; details: chinese hamster, CHO-K1 cells
Procedure, shortened: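 CHO-K1 cells plated at 6000/well in Ham's F12K with 2% FBS and 1 mM L-glutamine plus antibiotics, incubated overnight at 37 °C, 5% CO2. Exposed 24 h to compound at 1–100 µM final, with 1% DMSO vehicle and benzbromarone positive control. Viability read by WST-1.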

[2] = AUC (0 to infinity) in ICR mouse at 2 mg/kg, iv administered as single dose by LC/MS/MS analysis; assay type: ADME, organism-based; parameters: dose 2 mg/kg, route intravenous, time infinity; details: in vivo
Procedure, shortened: (§1)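 Male ICR mice (8 weeks) fasted overnight and fed 7 h post-dose. Dosing was either a single IV dose of 2 mg/kg in saline or a single oral dose of 10 mg/kg in 0.5 w/v% MC. Orbital plexus blood was taken under anesthesia at serial times to 24 h. Plasma was extracted with acetonitrile/methanol plus internal standard and quantified by LC/MS/MS.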

[3] = Primary phase half life in ICR mouse at 2 mg/kg, iv administered as single dose by LC/MS/MS analysis; assay type: ADME, organism-based; details: in vivo, read-out: alphat1/2 (converted); procedure, shortened: as §1
[4] = target: Voltage-gated inwardly rectifying potassium channel KCNH2 (Homo sapiens, UniProt Q12809); assay: Inhibition of human ERG expressed in HEK293 cells at -80 holding potential by whole patch clamp assay; assay type: cell-based
Sequence of Voltage-gated inwardly rectifying potassium channel KCNH2 (Q12809 whole entry, the tested form may be a part): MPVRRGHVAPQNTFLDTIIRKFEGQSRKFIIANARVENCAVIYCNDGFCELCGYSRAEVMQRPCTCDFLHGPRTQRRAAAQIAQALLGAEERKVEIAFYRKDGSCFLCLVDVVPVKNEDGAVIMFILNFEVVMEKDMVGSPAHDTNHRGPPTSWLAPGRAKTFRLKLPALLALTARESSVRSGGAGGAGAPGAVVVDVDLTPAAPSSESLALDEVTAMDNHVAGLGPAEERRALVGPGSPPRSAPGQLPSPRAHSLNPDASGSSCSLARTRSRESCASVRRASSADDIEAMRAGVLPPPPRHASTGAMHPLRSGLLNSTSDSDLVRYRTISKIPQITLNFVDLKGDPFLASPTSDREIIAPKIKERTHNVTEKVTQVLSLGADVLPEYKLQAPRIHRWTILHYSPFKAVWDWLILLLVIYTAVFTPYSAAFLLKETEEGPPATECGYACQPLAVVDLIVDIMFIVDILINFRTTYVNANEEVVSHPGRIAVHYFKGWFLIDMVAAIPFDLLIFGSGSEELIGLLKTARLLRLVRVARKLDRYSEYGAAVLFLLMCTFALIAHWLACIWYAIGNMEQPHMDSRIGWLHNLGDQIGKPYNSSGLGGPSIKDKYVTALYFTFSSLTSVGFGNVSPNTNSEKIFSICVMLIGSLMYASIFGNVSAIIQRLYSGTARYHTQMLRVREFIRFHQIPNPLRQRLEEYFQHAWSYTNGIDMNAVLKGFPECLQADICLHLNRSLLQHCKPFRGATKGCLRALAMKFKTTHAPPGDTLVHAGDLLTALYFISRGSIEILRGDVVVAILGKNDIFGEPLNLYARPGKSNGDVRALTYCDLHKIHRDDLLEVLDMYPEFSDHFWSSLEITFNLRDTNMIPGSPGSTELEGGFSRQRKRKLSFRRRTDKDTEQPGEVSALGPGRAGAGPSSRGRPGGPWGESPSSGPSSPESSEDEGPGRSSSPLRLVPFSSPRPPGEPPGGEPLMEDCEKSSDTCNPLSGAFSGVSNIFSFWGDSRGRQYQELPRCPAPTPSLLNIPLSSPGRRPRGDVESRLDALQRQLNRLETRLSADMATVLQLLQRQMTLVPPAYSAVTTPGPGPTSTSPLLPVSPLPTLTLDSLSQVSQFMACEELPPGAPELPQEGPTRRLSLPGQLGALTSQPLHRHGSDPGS
Procedure, shortened: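 Whole-cell patch clamp on HEK293 stably expressing hERG, perfused at 26.0 ± 2.0 °C. Holding potential −80 mV. Steps to −40 to +20 mV for 1.5 s, then −50 mV for 1.5 s, repeated every 15 s. Concentrations 3–300 µM, 0.1% DMSO vehicle, E-4031 positive control.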

[5] = Ratio of AUC (0 to 1.5 hrs) in C57BL/6J mouse liver to pancreas at 10 mg/kg, po administered as single dose by LC/MS/MS analysis; assay type: ADME, organism-based; details: in vivo
[6] = Ratio of AUC (0 to 1.5 hrs) in C57BL/6J mouse pancreas to plasma at 10 mg/kg, po administered as single dose by LC/MS/MS analysis; assay type: ADME, organism-based; details: pancreas and plasma, read-out: Ratio AUC
[7] = AUC (0 to 1.5 hrs) in C57BL/6J mouse liver at 100 mg/kg, po administered as single dose by LC/MS/MS analysis; assay type: ADME, organism-based; parameters: time < 1.5 hr, dose 100 mg/kg, route oral; details: in vivo
Procedure, shortened: (§2)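 Overnight-fasted male C57BL/6J mice (8 weeks) given a single oral dose (10, 30 or 100 mg/kg) in 0.1 w/v% Tween80 / 0.5 w/v% MC. Plasma taken via postcaval vein, liver and pancreas dissected and homogenized at 0.5, 1 and 1.5 h. LC/MS/MS with internal standard after acetonitrile/methanol extraction. AUC0-1.5h by trapezoidal rule, mean ± SD (n = 3). Kp = AUCtissue/AUCplasma. L/P = AUCliver/AUCpancreas.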

Mus musculus [8] = assay: Toxicity in C57BL/6J mouse assessed as hypoglycemia at <100 mg/kg, po measured up to 300 mins by glucometric method; assay type: organism-based; details: in vivo, 5 h
Procedure, shortened: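 Male C57BL/6J mice (8 weeks) fasted 2 h and dosed orally at time 0 (n = 8/group). Tail vein glucose measured by glucometer at 0, 60, 120, 180, 240 and 300 min. Hypoglycemia defined as plasma glucose < 60 mg/dL. Mean ± SEM, Dunnett's test.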

[9] = Ratio of AUC (0 to 1.5 hrs) in C57BL/6J mouse liver to pancreas at 100 mg/kg, po administered as single dose by LC/MS/MS analysis; assay type: ADME, organism-based; details: in vivo; procedure, shortened: as §2
[10] = AUC (0 to 1.5 hrs) in C57BL/6J mouse plasma at 10 mg/kg, po administered as single dose by LC/MS/MS analysis; assay type: ADME, organism-based; parameters: time < 1.5 hr, dose 10 mg/kg, route oral
[11] = Volume of distribution at steady state in ICR mouse at 2 mg/kg, iv administered as single dose by LC/MS/MS analysis; assay type: ADME, organism-based; details: in vivo, read-out: Vdss; procedure, shortened: as §1
[12] = Ratio of AUC (0 to 1.5 hrs) in C57BL/6J mouse pancreas to plasma at 100 mg/kg, po administered as single dose by LC/MS/MS analysis; assay type: ADME, organism-based; details: pancreas and plasma, read-out: Ratio AUC; procedure, shortened: as §2
[13] = Ratio of AUC (0 to 1.5 hrs) in C57BL/6J mouse liver to plasma at 10 mg/kg, po administered as single dose by LC/MS/MS analysis; assay type: ADME, organism-based; details: liver and plasma, read-out: Ratio AUC
[14] = Ratio of AUC (0 to 1.5 hrs) in C57BL/6J mouse liver to pancreas at 30 mg/kg, po administered as single dose by LC/MS/MS analysis; assay type: ADME, organism-based; details: in vivo
[15] = AUC (0 to 1.5 hrs) in C57BL/6J mouse pancreas at 30 mg/kg, po administered as single dose by LC/MS/MS analysis; assay type: ADME, organism-based; parameters: time < 1.5 hr, dose 30 mg/kg, route oral; details: in vivo
[16] = Clearance in ICR mouse plasma at 2 mg/kg, iv administered as single dose by LC/MS/MS analysis; assay type: ADME, organism-based; procedure, shortened: as §1
[17] = Ratio of AUC (0 to 1.5 hrs) in C57BL/6J mouse liver to plasma at 100 mg/kg, po administered as single dose by LC/MS/MS analysis; assay type: ADME, organism-based; details: liver and plasma, read-out: Ratio AUC; procedure, shortened: as §2
[18] = AUC (0 to 1.5 hrs) in C57BL/6J mouse liver at 10 mg/kg, po administered as single dose by LC/MS/MS analysis; assay type: ADME, organism-based; parameters: time < 1.5 hr, dose 10 mg/kg, route oral; details: in vivo
[19] = Tmax in ICR mouse at 10 mg/kg, po administered as single dose by LC/MS/MS analysis; assay type: ADME, organism-based; details: in vivo; procedure, shortened: as §1
[20] = Oral bioavailability in ICR mouse at 10 mg/kg administered as single dose by LC/MS/MS analysis; assay type: ADME, organism-based; details: in vivo; procedure, shortened: as §1
[21] = Terminal half life in ICR mouse at 2 mg/kg, iv administered as single dose by LC/MS/MS analysis; assay type: ADME, organism-based; details: in vivo, read-out: beta t1/2 (converted); procedure, shortened: as §1
[22] = AUC (0 to 1.5 hrs) in C57BL/6J mouse pancreas at 10 mg/kg, po administered as single dose by LC/MS/MS analysis; assay type: ADME, organism-based; parameters: dose 10 mg/kg, time < 1.5 hr, route oral; details: in vivo
[23] = AUC (0 to infinity) in ICR mouse at 10 mg/kg, po administered as single dose by LC/MS/MS analysis; assay type: ADME, organism-based; parameters: dose 10 mg/kg, route oral, time infinity; details: in vivo; procedure, shortened: as §1
[24] = Cmax in ICR mouse at 10 mg/kg, po administered as single dose by LC/MS/MS analysis; assay type: ADME, organism-based; parameters: dose 10 mg/kg, route oral; details: in vivo; procedure, shortened: as §1
[25] = AUC (0 to 1.5 hrs) in C57BL/6J mouse plasma at 100 mg/kg, po administered as single dose by LC/MS/MS analysis; assay type: ADME, organism-based; parameters: time < 1.5 hr, dose 100 mg/kg, route oral; procedure, shortened: as §2
[26] = AUC (0 to 1.5 hrs) in C57BL/6J mouse plasma at 30 mg/kg, po administered as single dose by LC/MS/MS analysis; assay type: ADME, organism-based; parameters: dose 30 mg/kg, time < 1.5 hr, route oral
Mus musculus [27] = assay: Toxicity in ob/ob mouse assessed as effect on hepatic tryglyceride level at 10 to 30 mg/kg, po bid administered for 28 days measured up to post last dose; assay type: organism-based; details: in vivo, 672 h
Procedure, shortened: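 Male ob/ob mice (9 weeks) dosed orally twice daily for 4 weeks, vehicle 0.5% MC. Plasma glucose measured by portable glucometer at 2 and 4 weeks. Liver TG assessed at the end of treatment. Mean ± SEM (n = 10), Dunnett's test versus vehicle.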

[28] = AUC (0 to 1.5 hrs) in C57BL/6J mouse pancreas at 100 mg/kg, po administered as single dose by LC/MS/MS analysis; assay type: ADME, organism-based; parameters: time < 1.5 hr, dose 100 mg/kg, route oral; details: in vivo; procedure, shortened: as §2
[29] = AUC (0 to 1.5 hrs) in C57BL/6J mouse liver at 30 mg/kg, po administered as single dose by LC/MS/MS analysis; assay type: ADME, organism-based; parameters: dose 30 mg/kg, time < 1.5 hr, route oral; details: in vivo
[30] = Ratio of AUC (0 to 1.5 hrs) in C57BL/6J mouse pancreas to plasma at 30 mg/kg, po administered as single dose by LC/MS/MS analysis; assay type: ADME, organism-based; details: pancreas and plasma, read-out: Ratio AUC
[31] = Cytotoxicity against rat primary hepatocytes assessed as reduction in cell viability after 24 hrs by AlamarBlue assay; assay type: cell-based, Hepatocyte
Procedure, shortened: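 Hepatocytes isolated from male SD rats (7 weeks) by two-step collagenase perfusion. Seeded at 2–3×10^4/well on collagen in modified WE medium with 10% FBS, dexamethasone and insulin, switched to serum-free medium at 4 h. At 20–24 h exposed 24 h to 1–100 µM final, 1% DMSO vehicle. Viability read by alamarBlue.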

[32] = Ratio of AUC (0 to 1.5 hrs) in C57BL/6J mouse liver to plasma at 30 mg/kg, po administered as single dose by LC/MS/MS analysis; assay type: ADME, organism-based; details: liver and plasma, read-out: Ratio AUC
[33] = Terminal half life in ICR mouse at 10 mg/kg, po administered as single dose by LC/MS/MS analysis; assay type: ADME, organism-based; details: in vivo, read-out: beta t1/2 (converted); procedure, shortened: as §1

CCN(CC(=O)O)CC(=O)N1CCC[C@H]1c1cc(C(=O)Nc2ncc(F)s2)c(C)s1
CC50 at 24 h [1]: > 100 µM
AUC(0-inf) [2]: 8580 ng·h/mL
half-life [3]: 28.2 min
IC50 [4]: > 300 µM
Ratio AUC [5]: 20.6
Kp [6]: 0.064
AUC [7]: 148000 ng·h/g
Activity (Mus musculus [8]): Non-Toxic
Ratio AUC [9]: 14
AUC(0-t) at 1.5 h [10]: 6750 ng·h/mL
Vd [11]: 0.31 L/kg
Kp [12]: 0.12
Kp [13]: 1.3
Ratio AUC [14]: 22.5
AUC [15]: 1430 ng·h/g
clearance [16]: 3.88 mL/min/kg
Kp [17]: 1.7
AUC [18]: 8910 ng·h/g
Tmax [19]: 15 min
bioavailability [20]: 20%
half-life [21]: 96 min
AUC [22]: 433 ng·h/g
AUC(0-inf) [23]: 8600 ng·h/mL
Cmax [24]: 3020 ng/mL
AUC(0-t) at 1.5 h [25]: 86900 ng·h/mL
AUC(0-t) at 1.5 h [26]: 17700 ng·h/mL
Activity (Mus musculus [27]): Non-Toxic
AUC [28]: 10500 ng·h/g
AUC [29]: 32300 ng·h/g
Kp [30]: 0.081
CC50 at 24 h [31]: > 100 µM
Kp [32]: 1.6
half-life [33]: 120 min
